Publication PMC6099358 (Diabetes, Obesity & Metabolism, 2018)

Experiments:
[1] = test system: Japanese participants with T2DM; conditions: 10 mg, Day 28, Japanese T2DM; cited from earlier work
[2] = test system: Japanese participants with T1DM; assay: Continuous glucose monitoring; format: in vivo, human; conditions: within Week 4, CGM
Summary of the method: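 A blinded professional CGM device was worn from Day −6 to Day 28 during once-daily oral test compound or placebo. Glucose exposure was taken as mean daily glucose AUC. Variability was taken as glucose interquartile range, plus % time at ≤70, >70 to ≤180 and >180 mg/dL. Week-4 changes from baseline are adjusted means.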

[3] = test system: Japanese participants with T1DM; assay: 24-hour urinary glucose excretion; format: in vivo, human; conditions: for placebo-corrected adjusted mean (95% CI) change from baseline in 24-hour UGE: Day 7
Summary of the method: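 Japanese adults with T1DM on multiple daily insulin injections, after a 2-week placebo run-in, were randomized 1:1:1:1 to oral test compound 2.5, 10 or 25 mg or placebo once each morning for 4 weeks. All urine was collected over 24 h at baseline and Days 1, 7 and 28. Day-7 change was analysed by ANCOVA (baseline covariate) with LOCF.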

[4] = Pharmacokinetics of empagliflozin in plasma; format: in vivo, human
Summary of the method: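 Blood and urine were sampled on Days 1 and 28 of 4-week once-daily oral dosing (2.5, 10, 25 mg). Concentrations were measured by validated LC-MS/MS. Steady state was judged from troughs on Days 2, 7, 14, 21, 27, 28 and 29. Cmax, AUC and t1/2,ss were derived non-compartmentally. Timepoint statistics required ≥2/3 of values within the validated range.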

[5] = test system: Japanese participants with T1DM; assay: Ketogenesis markers; format: in vivo, human; conditions: after 4 weeks of treatment
Summary of the method: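 Serum β-hydroxybutyrate was sampled on Days −1, 1, 7 and 8 and measured by a contract laboratory. The change from baseline in AUC0–24h was calculated on Day 7. Day-28 levels were measured among the laboratory safety parameters and summarised descriptively.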

[6] = test system: Japanese participants with T1DM; assay: Laboratory safety parameters; format: in vivo, human; conditions: empagliflozin groups, Day 28
Summary of the method: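 Blood and urine were collected on Days 1, 7 and 28 of once-daily oral dosing with test compound or placebo. They were measured centrally and summarised descriptively in the treated set.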

[7] = test system: Japanese participants with T1DM; assay: Adverse events and hypoglycaemic episodes during 4-week double-blind treatment; format: in vivo, human; conditions: 4 weeks
Summary of the method: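 In a double-blind, 4-week study, participants took test compound 2.5, 10 or 25 mg or placebo orally once daily. Adverse events were coded in MedDRA 19.1. Hypoglycaemic events were based on scheduled blood glucose tests and/or CGM. Special-interest events included genital and urinary infections and volume depletion. Severe hypoglycaemia and DKA were adjudicated externally. Results were summarised descriptively in all treated participants.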

[8] = test system: Japanese participants with T1DM; assay: HbA1c and fasting plasma glucose; format: in vivo, human; conditions: Day 28
Summary of the method: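 During 4 weeks of once-daily oral test compound or placebo, blood was drawn for HbA1c on Days 1 and 28. FPG was sampled on Days −1, 1, 2, 7, 8, 14, 21, 28 and 29. Samples were assayed at a central laboratory. Changes from baseline were analysed by ANCOVA (treatment fixed, baseline covariate).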

[9] = test system: participants with T2DM with established cardiovascular disease; conditions: cited from earlier work
Body weight = format: in vivo, human; conditions: Day 28
Summary of the method: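 T1DM participants on multiple daily insulin injections took oral test compound or placebo once daily for 4 weeks. Body weight was measured on Day 28. Change from baseline was analysed by ANCOVA, with treatment as a fixed effect and baseline as a linear covariate.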

[10] = test system: Japanese participants with T1DM; assay: Weekly recorded insulin dose; format: in vivo, human; conditions: for recorded insulin dose adjusted mean difference vs placebo (95% CI): Week 4; for % of adjusted mean change from baseline in recorded insulin dose (reduction from baseline): within Week 4
Summary of the method: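 Participants recorded basal and bolus insulin doses in a diary. Weekly totals were compiled during 4 weeks of once-daily oral test compound or placebo. At randomization, HbA1c 7.5–<8% prompted a 10% cut in daily insulin; otherwise dosing was at investigator discretion. Changes were analysed by ANCOVA with baseline covariate.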

OC[C@H]1O[C@@H](c2ccc(Cl)c(Cc3ccc(O[C@H]4CCOC4)cc3)c2)[C@H](O)[C@@H](O)[C@@H]1O [empagliflozin]
adjusted effect on UGE [1]: 80.9 g/24 h | IQR of glucose adjusted mean difference vs placebo (95% CI) ([2]; 2.5 mg): -23.08 mg/dL | MDAUC of glucose adjusted mean difference vs placebo (95% CI) ([2]; 2.5 mg): -558 mg·h/dL | IQR of glucose adjusted mean difference vs placebo (95% CI) ([2]; 10 mg): -13.08 mg/dL | MDAUC of glucose adjusted mean difference vs placebo (95% CI) ([2]; 10 mg): -338 mg·h/dL | IQR of glucose adjusted mean difference vs placebo (95% CI) ([2]; 25 mg): -22.09 mg/dL | MDAUC of glucose adjusted mean difference vs placebo (95% CI) ([2]; 25 mg): -514 mg·h/dL | placebo-corrected adjusted mean (95% CI) change from baseline in 24-hour UGE ([3]; 2.5 mg once daily): 65.10 [43.29, 86.90] g/24 h | adjusted effect on UGE ([3]; 2.5 mg, Day 28, Japanese T1DM): 91.0 g/24 h | placebo-corrected adjusted mean (95% CI) change from baseline in 24-hour UGE ([3]; 10 mg once daily): 81.19 [58.80, 103.58] g/24 h | placebo-corrected adjusted mean (95% CI) change from baseline in 24-hour UGE ([3]; 25 mg once daily): 98.11 [75.91, 120.31] g/24 h | exposure (AUC and Cmax) versus dose ([4]; after a single dose and at steady state): increased proportionally with dose | Tmax ([4]; human, plasma, po): ~1.5 h | time to steady state ([4]; once daily oral dosing, trough concentrations): ≤ 7 days | time to peak plasma level after dosing ([4]; single and multiple oral doses, 2.5-25 mg): 1.5 h | highest individual serum BHB level [5]: approximately 0.8 mmol/L | mean serum BHB levels ([5]; all doses): < 0.5 mmol/L | changes from baseline in laboratory safety parameters (overall) [6]: no significant changes from baseline | Asymptomatic hypoglycaemia with PG ≤70 mg/dL, rate ([7]; 2.5 mg): 5.1 episodes per 30 days per participant | Asymptomatic hypoglycaemia with PG ≤70 mg/dL, total number of episodes ([7]; 2.5 mg): 62 episodes | Death ([7]; 2.5 mg): 0 (0) % (n) of participants | Decreased renal function ([7]; 2.5 mg): 0 (0) % (n) of participants | Events consistent with UTI ([7]; 2.5 mg): 0 (0) % (n) of participants | Events consistent with genital infection ([7]; 2.5 mg): 7.7 (1) % (n) of participants | Events consistent with volume depletion ([7]; 2.5 mg): 0 (0) % (n) of participants | Hepatic injury ([7]; 2.5 mg): 0 (0) % (n) of participants | Hypoglycaemia (AE) ([7]; 2.5 mg): 92.3 (12) % (n) of participants | Hypoglycaemia requiring assistance, rate ([7]; 2.5 mg): 0 (0) episodes per 30 days per participant | Hypoglycaemia requiring assistance, total number of episodes ([7]; 2.5 mg): 0 (0) episodes | Ketoacidosis ([7]; 2.5 mg): 0 (0) % (n) of participants | Symptomatic hypoglycaemia with PG <54 mg/dL, rate ([7]; 2.5 mg): 1.5 episodes per 30 days per participant | Symptomatic hypoglycaemia with PG <54 mg/dL, total number of episodes ([7]; 2.5 mg): 18 episodes | Symptomatic hypoglycaemia with PG ≥54 and ≤70 mg/dL, rate ([7]; 2.5 mg): 1.8 episodes per 30 days per participant | Symptomatic hypoglycaemia with PG ≥54 and ≤70 mg/dL, total number of episodes ([7]; 2.5 mg): 22 episodes | participants with genital infection (vulvovaginal candidiasis of mild intensity) ([7]; 2.5 mg): 1 participants | ≥1 AE ([7]; 2.5 mg): 92.3 (12) % (n) of participants | ≥1 AE leading to discontinuation ([7]; 2.5 mg): 0 (0) % (n) of participants | ≥1 Drug-related AE ([7]; 2.5 mg): 84.6 (11) % (n) of participants | ≥1 Serious AE ([7]; 2.5 mg): 0 (0) % (n) of participants | ≥1 Severe AE ([7]; 2.5 mg): 0 (0) % (n) of participants | Asymptomatic hypoglycaemia with PG ≤70 mg/dL, rate ([7]; 10 mg): 6.7 episodes per 30 days per participant | Asymptomatic hypoglycaemia with PG ≤70 mg/dL, total number of episodes ([7]; 10 mg): 78 episodes | Death ([7]; 10 mg): 0 (0) % (n) of participants | Decreased renal function ([7]; 10 mg): 0 (0) % (n) of participants | Events consistent with UTI ([7]; 10 mg): 0 (0) % (n) of participants | Events consistent with genital infection ([7]; 10 mg): 0 (0) % (n) of participants | Events consistent with volume depletion ([7]; 10 mg): 0 (0) % (n) of participants | Hepatic injury ([7]; 10 mg): 0 (0) % (n) of participants | Hypoglycaemia (AE) ([7]; 10 mg): 100 (12) % (n) of participants | Hypoglycaemia requiring assistance, rate ([7]; 10 mg): 0 (0) episodes per 30 days per participant | Hypoglycaemia requiring assistance, total number of episodes ([7]; 10 mg): 0 (0) episodes | Ketoacidosis ([7]; 10 mg): 0 (0) % (n) of participants | Symptomatic hypoglycaemia with PG <54 mg/dL, rate ([7]; 10 mg): 2.7 episodes per 30 days per participant | Symptomatic hypoglycaemia with PG <54 mg/dL, total number of episodes ([7]; 10 mg): 31 episodes | Symptomatic hypoglycaemia with PG ≥54 and ≤70 mg/dL, rate ([7]; 10 mg): 3.9 episodes per 30 days per participant | Symptomatic hypoglycaemia with PG ≥54 and ≤70 mg/dL, total number of episodes ([7]; 10 mg): 45 episodes | ≥1 AE ([7]; 10 mg): 100 (12) % (n) of participants | ≥1 AE leading to discontinuation ([7]; 10 mg): 0 (0) % (n) of participants | ≥1 Drug-related AE ([7]; 10 mg): 100 (12) % (n) of participants | ≥1 Serious AE ([7]; 10 mg): 0 (0) % (n) of participants | ≥1 Severe AE ([7]; 10 mg): 0 (0) % (n) of participants | Asymptomatic hypoglycaemia with PG ≤70 mg/dL, total number of episodes ([7]; 25 mg): 140 episodes | Death ([7]; 25 mg): 0 (0) % (n) of participants | Decreased renal function ([7]; 25 mg): 0 (0) % (n) of participants | Events consistent with UTI ([7]; 25 mg): 0 (0) % (n) of participants | Events consistent with genital infection ([7]; 25 mg): 8.3 (1) % (n) of participants | Events consistent with volume depletion ([7]; 25 mg): 0 (0) % (n) of participants | Hepatic injury ([7]; 25 mg): 0 (0) % (n) of participants | Hypoglycaemia (AE) ([7]; 25 mg): 100 (12) % (n) of participants | Hypoglycaemia requiring assistance, rate ([7]; 25 mg): 0 (0) episodes per 30 days per participant | Hypoglycaemia requiring assistance, total number of episodes ([7]; 25 mg): 0 (0) episodes | Ketoacidosis ([7]; 25 mg): 0 (0) % (n) of participants | Symptomatic hypoglycaemia with PG <54 mg/dL, rate ([7]; 25 mg): 1.8 episodes per 30 days per participant | Symptomatic hypoglycaemia with PG <54 mg/dL, total number of episodes ([7]; 25 mg): 21 episodes | Symptomatic hypoglycaemia with PG ≥54 and ≤70 mg/dL, rate ([7]; 25 mg): 1.0 episodes per 30 days per participant | Symptomatic hypoglycaemia with PG ≥54 and ≤70 mg/dL, total number of episodes ([7]; 25 mg): 12 episodes | participants with genital infection (vulvovaginal candidiasis of mild intensity) ([7]; 25 mg): 1 participants | ≥1 AE ([7]; 25 mg): 100 (12) % (n) of participants | ≥1 AE leading to discontinuation ([7]; 25 mg): 0 (0) % (n) of participants | ≥1 Drug-related AE ([7]; 25 mg): 91.7 (11) % (n) of participants | ≥1 Serious AE ([7]; 25 mg): 0 (0) % (n) of participants | ≥1 Severe AE ([7]; 25 mg): 0 (0) % (n) of participants | DKA events (investigator-reported or adjudicated) ([7]; all doses): No events meeting the criteria for DKA were reported | tolerability ([7]; all three doses (2.5, 10, 25 mg)): generally well tolerated | FPG adjusted mean difference vs placebo (95% CI) ([8]; 2.5 mg): -14.27 mg/dL | HbA1c adjusted mean difference vs placebo (95% CI) ([8]; 2.5 mg): −0.20% | FPG adjusted mean difference vs placebo (95% CI) ([8]; 10 mg): -43.63 mg/dL | HbA1c adjusted mean difference vs placebo (95% CI) ([8]; 10 mg): −0.35% | FPG adjusted mean difference vs placebo (95% CI) ([8]; 25 mg): -59.57 mg/dL | HbA1c adjusted mean difference vs placebo (95% CI) ([8]; 25 mg): −0.20% | reduction of incident or worsening nephropathy [9]: 39% | reduction of risk of cardiovascular death [9]: 38% | body weight adjusted mean difference vs placebo (95% CI) (Body weight; 2.5 mg): -1.37 kg | body weight adjusted mean difference vs placebo (95% CI) (Body weight; 10 mg): -1.47 kg | body weight adjusted mean difference vs placebo (95% CI) (Body weight; 25 mg): -1.70 kg | recorded insulin dose adjusted mean difference vs placebo (95% CI) ([10]; 2.5 mg): −0.08 U/kg | % of adjusted mean change from baseline in recorded insulin dose (reduction from baseline) ([10]; 2.5 mg): −20.5% | recorded insulin dose adjusted mean difference vs placebo (95% CI) ([10]; 10 mg): −0.10 U/kg | % of adjusted mean change from baseline in recorded insulin dose (reduction from baseline) ([10]; 10 mg): −23.3% | recorded insulin dose adjusted mean difference vs placebo (95% CI) ([10]; 25 mg): −0.09 U/kg | % of adjusted mean change from baseline in recorded insulin dose (reduction from baseline) ([10]; 25 mg): −24.2%
